Assay results: ChEMBL document CHEMBL2057188, “Hybridizing ability and nuclease resistance profile of backbone modified cationic phosphorothioate oligonucleotides” (Bioorg Med Chem, 2012)

Columns and labels:
[1] = Stability in presence of Crotalus admanteus venom phosphodiesterase assessed as intact compound level at 5.5 uM in 50 mM Tris-Hcl buffer (pH 7.5) containing 10 mM MgCl2 incubated for 15 mins at 37 degC by HPLC; assay type: ADME; conditions: pH 7.5, 0.25 h
How it was run: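 12-mers are first trimmed from the 3′ end with the venom 3′-exonuclease to give 7-mer substrates, which are purified by RP-HPLC. These are then re-incubated with enzyme in 50 mM Tris-HCl pH 7.5 with 10 mM MgCl2 at 37 °C for 15 min. The enzyme is heat-inactivated at 90 °C for 5 min, and the fraction of intact ODN remaining is quantified by HPLC.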

Nucleic Acid [2] = test: (§1) DNA hybridizing activity at single stranded DNA assessed as thermal stability of duplexes formed between compound and complimentary ssDNA by measuring melting temperature at 4 uM in presence of 10 mM pH 7.2 sodium phosphate buffer containing 100 mM NaCl by UV based melting experiment; assay type: nucleic-acid assay
Nucleic Acid [3] = test: as §1, with “measuring change in” for “measuring”, “experiment relative to untreated control” for “experiment”; assay type: nucleic-acid assay
Nucleic Acid [4] = test: (§2) DNA hybridizing activity at single stranded RNA assessed as thermal stability of duplexes formed between compound and complimentary ssRNA by measuring melting temperature at 4 uM in presence of 10 mM pH 7.2 sodium phosphate buffer containing 100 mM NaCl by UV based melting experiment; assay type: nucleic-acid assay
Nucleic Acid [5] = test: as §2, with “measuring change in” for “measuring”, “experiment relative to untreated control” for “experiment”; assay type: nucleic-acid assay
Nucleic Acid [6] = test: (§3) DNA hybridizing activity at 22 bp double stranded DNA assessed as thermal stability of duplexes formed between compound and complimentary dsDNA by measuring melting temperature at 1.5 uM in presence of 7 mM pH 5.5 sodium phosphate buffer containing 140 mM K, 10 mM MgCl2 by UV based melting experiment; assay type: nucleic-acid assay
Nucleic Acid [7] = test: as §3, with “measuring change in” for “measuring”; assay type: nucleic-acid assay

In the case of `Cc1cn([C@H]2C[C@H](OP(=O)(O)O)[C@@H](CO[P@](=O)(O[C@H]3C[C@H](n4cc(C)c(=O)[nH]c4=O)O[C@@H]3COP(=O)(O)O[C@H]3C[C@H](n4cc(C)c(=O)[nH]c4=O)O[C@@H]3COP(=O)(O)O[C@H]3C[C@H](n4cc(C)c(=O)[nH]c4=O)O[C@@H]3COP(=O)(O)O[C@H]3C[C@H](n4ccc(N)nc4=O)O[C@@H]3COP(=O)(O)O[C@H]3C[C@H](n4ccc(N)nc4=O)O[C@@H]3COP(=O)(O)O[C@H]3C[C@H](n4ccc(N)nc4=O)O[C@@H]3CO)SCCN)O2)c(=O)[nH]c1=O`, the Stability [1] is reported as “Stable”.

In the case of `Cc1cn([C@H]2C[C@H](OP(=O)(O)O)[C@@H](CO[P@@](=O)(O[C@H]3C[C@H](n4cc(C)c(=O)[nH]c4=O)O[C@@H]3COP(=O)(O)O[C@H]3C[C@H](n4cc(C)c(=O)[nH]c4=O)O[C@@H]3COP(=O)(O)O[C@H]3C[C@H](n4cc(C)c(=O)[nH]c4=O)O[C@@H]3COP(=O)(O)O[C@H]3C[C@H](n4ccc(N)nc4=O)O[C@@H]3COP(=O)(O)O[C@H]3C[C@H](n4ccc(N)nc4=O)O[C@@H]3COP(=O)(O)O[C@H]3C[C@H](n4ccc(N)nc4=O)O[C@@H]3CO)SCCCCCCN)O2)c(=O)[nH]c1=O`, the Stability [1] is reported as “Stable”.

For `Cc1cn([C@H]2C[C@H](OP(=O)(O)O)[C@@H](CO[P@@](=O)(S)O[C@H]3C[C@H](n4cc(C)c(=O)[nH]c4=O)O[C@@H]3COP(=O)(O)O[C@H]3C[C@H](n4cc(C)c(=O)[nH]c4=O)O[C@@H]3COP(=O)(O)O[C@H]3C[C@H](n4cc(C)c(=O)[nH]c4=O)O[C@@H]3COP(=O)(O)O[C@H]3C[C@H](n4ccc(N)nc4=O)O[C@@H]3COP(=O)(O)O[C@H]3C[C@H](n4ccc(N)nc4=O)O[C@@H]3COP(=O)(O)O[C@H]3C[C@H](n4ccc(N)nc4=O)O[C@@H]3CO)O2)c(=O)[nH]c1=O`, the Stability [1] was “Stable”.

For `Cc1cn([C@H]2C[C@H](OP(=O)(O)O)[C@@H](CO[P@@](=O)(O[C@H]3C[C@H](n4cc(C)c(=O)[nH]c4=O)O[C@@H]3COP(=O)(O)O[C@H]3C[C@H](n4cc(C)c(=O)[nH]c4=O)O[C@@H]3COP(=O)(O)O[C@H]3C[C@H](n4cc(C)c(=O)[nH]c4=O)O[C@@H]3COP(=O)(O)O[C@H]3C[C@H](n4ccc(N)nc4=O)O[C@@H]3COP(=O)(O)O[C@H]3C[C@H](n4ccc(N)nc4=O)O[C@@H]3COP(=O)(O)O[C@H]3C[C@H](n4ccc(N)nc4=O)O[C@@H]3CO)SCCN)O2)c(=O)[nH]c1=O`, the Stability [1] was “Stable”.

For `Cc1cn([C@H]2C[C@H](OP(=O)(O)O)[C@@H](CO[P@](=O)(S)O[C@H]3C[C@H](n4cc(C)c(=O)[nH]c4=O)O[C@@H]3COP(=O)(O)O[C@H]3C[C@H](n4cc(C)c(=O)[nH]c4=O)O[C@@H]3COP(=O)(O)O[C@H]3C[C@H](n4cc(C)c(=O)[nH]c4=O)O[C@@H]3COP(=O)(O)O[C@H]3C[C@H](n4ccc(N)nc4=O)O[C@@H]3COP(=O)(O)O[C@H]3C[C@H](n4ccc(N)nc4=O)O[C@@H]3COP(=O)(O)O[C@H]3C[C@H](n4ccc(N)nc4=O)O[C@@H]3CO)O2)c(=O)[nH]c1=O`, the Stability [1] was “Stable”.

In the case of `Cc1cn([C@H]2C[C@H](OP(=O)(O)OC[C@H]3O[C@@H](n4cc(C)c(=O)[nH]c4=O)C[C@@H]3OP(=O)(O)OC[C@H]3O[C@@H](n4cc(C)c(=O)[nH]c4=O)C[C@@H]3O[P@](=O)(OC[C@H]3O[C@@H](n4cc(C)c(=O)[nH]c4=O)C[C@@H]3OP(=O)(O)OC[C@H]3O[C@@H](n4cc(C)c(=O)[nH]c4=O)C[C@@H]3OP(=O)(O)OC[C@H]3O[C@@H](n4cc(C)c(=O)[nH]c4=O)C[C@@H]3OP(=O)(O)OC[C@H]3O[C@@H](n4ccc(N)nc4=O)C[C@@H]3OP(=O)(O)OC[C@H]3O[C@@H](n4ccc(N)nc4=O)C[C@@H]3OP(=O)(O)OC[C@H]3O[C@@H](n4ccc(N)nc4=O)C[C@@H]3OP(=O)(O)O)SCCCN3CCNCC3)[C@@H](COP(=O)(O)O[C@H]3C[C@H](n4ccc(N)nc4=O)O[C@@H]3COP(=O)(O)O[C@H]3C[C@H](n4ccc(N)nc4=O)O[C@@H]3COP(=O)(O)O[C@H]3C[C@H](n4ccc(N)nc4=O)O[C@@H]3CO)O2)c(=O)[nH]c1=O`, the Tm (Nucleic Acid [2]) is reported as 41 °C, the ΔTm (Nucleic Acid [3]) is reported as -1 °C and the Tm (Nucleic Acid [4]) is reported as 43 °C. It also gave a ΔTm (Nucleic Acid [5]) of -3 °C, a Tm (Nucleic Acid [6]) of 23 °C and a ΔTm (Nucleic Acid [7]) of -3 °C.

With `Cc1cn([C@H]2C[C@H](OP(=O)(O)O)[C@@H](CO[P@](=O)(O[C@H]3C[C@H](n4cc(C)c(=O)[nH]c4=O)O[C@@H]3COP(=O)(O)O[C@H]3C[C@H](n4cc(C)c(=O)[nH]c4=O)O[C@@H]3COP(=O)(O)O[C@H]3C[C@H](n4cc(C)c(=O)[nH]c4=O)O[C@@H]3COP(=O)(O)O[C@H]3C[C@H](n4ccc(N)nc4=O)O[C@@H]3COP(=O)(O)O[C@H]3C[C@H](n4ccc(N)nc4=O)O[C@@H]3COP(=O)(O)O[C@H]3C[C@H](n4ccc(N)nc4=O)O[C@@H]3CO)SCCCCCCN)O2)c(=O)[nH]c1=O` the Stability [1] was “Stable”.

Work on `Cc1cn([C@H]2C[C@H](OP(=O)(O)OC[C@H]3O[C@@H](n4cc(C)c(=O)[nH]c4=O)C[C@@H]3OP(=O)(O)OC[C@H]3O[C@@H](n4cc(C)c(=O)[nH]c4=O)C[C@@H]3O[P@](=O)(OC[C@H]3O[C@@H](n4cc(C)c(=O)[nH]c4=O)C[C@@H]3OP(=O)(O)OC[C@H]3O[C@@H](n4cc(C)c(=O)[nH]c4=O)C[C@@H]3OP(=O)(O)OC[C@H]3O[C@@H](n4cc(C)c(=O)[nH]c4=O)C[C@@H]3OP(=O)(O)OC[C@H]3O[C@@H](n4ccc(N)nc4=O)C[C@@H]3OP(=O)(O)OC[C@H]3O[C@@H](n4ccc(N)nc4=O)C[C@@H]3OP(=O)(O)OC[C@H]3O[C@@H](n4ccc(N)nc4=O)C[C@@H]3OP(=O)(O)O)SCCCCN)[C@@H](COP(=O)(O)O[C@H]3C[C@H](n4ccc(N)nc4=O)O[C@@H]3COP(=O)(O)O[C@H]3C[C@H](n4ccc(N)nc4=O)O[C@@H]3COP(=O)(O)O[C@H]3C[C@H](n4ccc(N)nc4=O)O[C@@H]3CO)O2)c(=O)[nH]c1=O` yielded a Tm (Nucleic Acid [2]) of 40 °C, a ΔTm (Nucleic Acid [3]) of -2 °C and a Tm (Nucleic Acid [4]) of 43 °C. The ΔTm (Nucleic Acid [5]) was -3 °C, the Tm (Nucleic Acid [6]) was 24 °C and the ΔTm (Nucleic Acid [7]) was -2 °C.
